Experimental findings from ChEMBL document CHEMBL3085685, “In vitro and in vivo antileishmanial and trypanocidal studies of new N-benzene- and N-naphthalenesulfonamide derivatives” (J Med Chem, 2013) are described below.

A short description of series [1]: Cytotoxicity against mouse NCTC-929 cells assessed as reduction of cell viability after 24 hrs by resazurin dye-based […]. The essentials:
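NCTC clone 929 fibroblasts in DMEM with 10% FBS and 2 mM L-glutamine, plated at 3 × 10^4 cells/well and grown overnight at 37 °C, 5% CO2. Compounds in fresh medium for 24 h, then 2 mM resazurin solution added for 3 h. Absorbance read at 570 and 595 nm; CC50 taken as 50% viability loss versus untreated cells, by probit analysis.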
A general note: Alamar Blue is a resazurin reagent that responds to reducing activity.

The nature of series [2]: Cytotoxicity against mouse J774 cells assessed as reduction of cell viability after 24 hrs by resazurin dye-based fluorometric analysis. In a few lines: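 J774 macrophages in RPMI 1640 with 10% heat-inactivated FBS, seeded at 5 × 10^4 cells/well and attached 24 h at 37 °C, 5% CO2. Medium swapped for drug dilutions for 24 h. Then 2.5 mM resazurin stock added for 3 h, fluorescence read at 535 nm excitation / 590 nm emission. Triplicate; CC50 from probit analysis.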

In series [3] the test system is Leishmania amazonensis. Briefly: Leishmanicidal activity against extracellular promastigote stage of Leishmania amazonensis MHOM/Br/79/Maria assessed as reduction of parasite load after 48 hrs by resazurin dye-based fluorometric analysis. It is filed as functional, organism-based. In a few lines:
(§1)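 Log-phase promastigotes cultured in Schneider's medium with 20% heat-inactivated FBS at 26 °C, 2.5 × 10^5 per well. DMSO-dissolved compounds added as 2-fold serial dilutions, final DMSO ≤0.2% (v/v), 48 h at 26 °C. Growth read by 2.5 mM resazurin stock, fluorescence 535/590 nm. Triplicate; IC50 by probit analysis.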

For series [4], the system named is Leishmania guyanensis. The series is described as follows: Leishmanicidal activity against extracellular promastigote stage of Leishmania guyanensis 141/93 assessed as reduction of parasite load after 48 hrs by resazurin dye-based fluorometric analysis. Type of series: functional, organism-based. The essentials: as §1
The test system of series [5] is Leishmania braziliensis. The series is described as follows: Leishmanicidal activity against extracellular promastigote stage of Leishmania braziliensis 2903 assessed as reduction of parasite load after 48 hrs by resazurin dye-based fluorometric analysis. It is filed as functional, organism-based. The essentials: as §1
The subject of series [6] is Leishmania infantum. Briefly: Leishmanicidal activity against extracellular promastigote stage of Leishmania infantum MCAN/ES/96/BCN150 assessed as reduction of parasite load after 48 hrs by resazurin dye-based fluorometric analysis. It is filed as functional, organism-based. In a few lines: as §1
In series [7] the test system is Trypanosoma cruzi. The series is described as follows: Trypanocidal activity against extracellular epimastigote stage of Trypanosoma cruzi CL-B5 assessed as reduction of parasite load after 72 hrs by CPRG-based colorimetric analysis.
Series [8] relates to Leishmania amazonensis. Briefly: Leishmanicidal activity against intracellular amastigote stage of Leishmania amazonensis MHOM/Br/79/Maria infected in mouse J774 cells assessed as reduction of parasite load after 48 hrs by resazurin dye-based fluorometric analysis. Type of series: functional, organism-based. The settings on record: Leishmania amazonensis, MHOM/Br/79/Maria, J774, 48 h; read-out: IC50. In a few lines:
(§2)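 J774 macrophages (5 × 10^4/well) infected with stationary promastigotes at 1:10, 24 h at 33 °C then 24 h at 37 °C, 5% CO2, and washed free of promastigotes. Then 2-fold serial dilutions in triplicate for 48 h at 37 °C. Cells lysed with RPMI with 0.048% HEPES and 0.006% SDS, transformed in Schneider's 3 days at 26 °C, resazurin 3 h, fluorescence 535/590 nm.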

For series [9], the system named is Leishmania infantum. The series is described as follows: Leishmanicidal activity against intracellular amastigote stage of Leishmania infantum MCAN/ES/96/BCN150 infected in mouse J774 cells assessed as reduction of parasite load after 48 hrs by resazurin dye-based fluorometric analysis. It is filed as functional, organism-based. The settings on record: Leishmania infantum, MCAN/ES/96/BCN150, J774, 48 h; read-out: IC50. In a few lines:
as §2

Setting [10] is: Trypanosoma cruzi, CL-B5, 72 h, read-out: IC50.
[11] abbreviates: Leishmania amazonensis, MHOM/Br/79/Maria, 48 h, read-out: IC50.
Where [12] appears, read: Leishmania guyanensis, 141/93, 48 h, read-out: IC50.
[13] abbreviates: Leishmania braziliensis, 2903, 48 h, read-out: IC50.
The mark [14] stands for this setting: Leishmania infantum, MCAN/ES/96/BCN150, 48 h, read-out: IC50.

On to `O=S(=O)(c1cccc2ccccc12)N1CCc2ccccc2C1`, for which the figures for the CC50 at 24 h in series [1] and in [2] were above 310 µM and at least 300 µM, respectively. The IC50 – broadly, the midpoint of a concentration-inhibition curve – was “Not Active” in [3]; “Not Active” in [4]; “Not Active” in series [5]; “Not Active” in series [6]; 114 µM in series [7] (setting [10]).
`O=S(=O)(Nc1ccc2[nH]ncc2c1)c1ccc(F)cc1`: the 50% cytotoxic concentration (CC50) (as a rule, the concentration that lowers cell viability or growth by half) at 24 h in series [2] is at least 300 µM. In addition, the IC50 was 116 µM in [3] (setting [11]); 102 µM in [4] (setting [12]); 86.6 µM in [5] (setting [13]); 65.4 µM in series [6] (setting [14]); “Not Active” in series [7].
Consider `O=[N+]([O-])c1ccc(S(=O)(=O)Nc2nccc3ccccc23)cc1`, for which, in series [2], the 50% cytotoxic concentration (CC50) at 24 h is 41.3 µM. Moreover, the IC50 was determined as 27 µM in [3] (setting [11]); 24.6 µM in [4] (setting [12]); 42.5 µM in series [5] (setting [13]); 39.5 µM in series [6] (setting [14]); 136 µM in [7] (setting [10]).
For the compound `O=S(=O)(Nc1ccc2nccnc2c1)c1ccc(Cl)cc1`, the CC50 at 24 h in series [2] worked out at 23.8 µM. In addition, the half-maximal inhibitory concentration (IC50) came to 46.2 µM in [3] (setting [11]), 25.9 µM in [4] (setting [12]), 80.9 µM in series [5] (setting [13]) and 51.5 µM in series [6] (setting [14]).
`O=[N+]([O-])c1ccc(S(=O)(=O)Nc2ccc3ncsc3c2)cc1`: in series [2], the CC50 at 24 h is at least 300 µM. Besides, the half-inhibitory concentration (IC50) is 89.6 µM in series [3] (setting [11]); 53.7 µM in series [4] (setting [12]); 31 µM in [5] (setting [13]); 85.5 µM in series [6] (setting [14]); “Not Active” in series [7].
On to `Cc1cc2cc(NS(=O)(=O)c3ccc(F)cc3)ccc2[nH]1`, for which the CC50 at 24 h in [2] is 40.4 µM. In addition, the IC50 in series [3] (setting [11]) turned out to be 12.5 µM; in series [4] (setting [12]), 117 µM; in [5] (setting [13]), 42.7 µM; in [6] (setting [14]), 34.5 µM.
Take `O=C(Cn1ccnc1[N+](=O)[O-])NCc1ccccc1` [BENZNIDAZOLE]: the results for the cytotoxic concentration (CC50) at 24 h in series [1] and in series [2] were above 194 µM and at least 300 µM, respectively.
As to `O=S(=O)(Nc1ccc2[nH]ncc2c1)c1cccc2ccccc12`, the 50% cytotoxic concentration (CC50) at 24 h in series [2] turned out to be 30 µM. Further, the 50% inhibitory concentration (IC50) turned out to be 37.7 µM in [3] (setting [11]), 52.8 µM in series [4] (setting [12]), 39.7 µM in series [5] (setting [13]) and 37.3 µM in [6] (setting [14]).
For `O=S(=O)(Nc1cccc2cnccc12)c1ccc(Cl)cc1` the same measures were 60.8 µM, 8.4 µM, 22.6 µM, 29.8 µM and 21 µM.
For `O=S(=O)(Nc1ccc2nccnc2c1)c1ccc(F)cc1` the same measures were 43.9 µM, 14.2 µM, 29.8 µM, 13.4 µM and 33.4 µM.
Take `CC1CCCN(S(=O)(=O)c2ccccc2)C1` (centres undefined): in [2], the half-maximal cytotoxic concentration (CC50) at 24 h was at least 300 µM. Moreover, the IC50 was 40.9 µM in series [3] (setting [11]); 54.3 µM in series [4] (setting [12]); 115 µM in series [5] (setting [13]); 112 µM in [6] (setting [14]); “Not Active” in series [7].
In the case of `Cc1cc2cc(NS(=O)(=O)c3ccc([N+](=O)[O-])cc3)ccc2[nH]1`, the CC50 at 24 h in series [2] is 132 µM. The 50% inhibitory concentration (IC50) in series [3] (setting [11]) worked out at 15.8 µM; in series [4] (setting [12]), 19.6 µM; in series [5] (setting [13]), 16.8 µM; in series [6] (setting [14]) it was 35.2 µM.
For `O=[N+]([O-])c1ccc(S(=O)(=O)Nc2ccc3[nH]ncc3c2)cc1` the same measures were 133 µM, 66.7 µM, 140 µM, 80.8 µM and 61.3 µM.
As for `O=[N+]([O-])c1ccc(S(=O)(=O)Nc2ccc3nccnc3c2)cc1`, the CC50 at 24 h in [2] was at least 300 µM. Further, the half-inhibitory concentration (IC50) in series [3] (setting [11]) was 198 µM; in [4] (setting [12]), 101 µM; in series [5] (setting [13]), 60.8 µM; in series [6] (setting [14]) it was 81.7 µM; in series [7], “Not Active”.
Consider `O=S(=O)(Nc1nccc2ccccc12)c1ccc(Cl)cc1`, for which the CC50 at 24 h in series [2] is at least 300 µM. The IC50 is 82.8 µM in [3] (setting [11]); 4.3 µM in [4] (setting [12]); 37 µM in series [5] (setting [13]); 51.4 µM in series [6] (setting [14]); “Not Active” in [7].
As to `CCCCCCCCCCCCCCCCOP(=O)([O-])OCC[N+](C)(C)C` [MILTEFOSINE], the 50% inhibitory concentration (IC50) in series [8] amounted to 20.9 µM; in series [9] it was 23.7 µM; in series [3] (setting [11]) it was 34.1 µM; in series [4] (setting [12]), 44.6 µM; in series [5] (setting [13]) it was 7.6 µM; in [6] (setting [14]), 17.6 µM. The CC50 at 24 h in [2] was 136 µM.
`O=S(=O)(Nc1nccc2ccccc12)c1ccccc1`: in series [2], the CC50 at 24 h is at least 300 µM. Further, the IC50 is 93.5 µM in series [3] (setting [11]), 93.5 µM in [4] (setting [12]), 162 µM in series [5] (setting [13]) and “Not Active” in series [6].
Turning to `Cc1cc2cc(NS(=O)(=O)c3cccc4ccccc34)ccc2[nH]1`, the CC50 at 24 h in series [2] is 24.6 µM. The IC50 is 7.4 µM in [3] (setting [11]), 13.6 µM in series [4] (setting [12]), 11.6 µM in series [5] (setting [13]) and 11.9 µM in series [6] (setting [14]).
Taken in the same sequence, the figures for `Cc1cc2cc(NS(=O)(=O)c3ccc(Cl)cc3)ccc2[nH]1` were 195 µM, 18.2 µM, 10.4 µM, 23 µM and 12.4 µM.
As for `O=[N+]([O-])c1ccc(S(=O)(=O)Nc2ccc3cn[nH]c3c2)cc1`, the half-maximal cytotoxic concentration (CC50) at 24 h in series [2] was at least 300 µM. Moreover, the IC50 in [3] (setting [11]) was 60.3 µM; in [4] (setting [12]), 48.1 µM; in series [5] (setting [13]), 21.7 µM; in [6] (setting [14]), 43.3 µM; in [7] it was “Not Active”.
As to `O=[N+]([O-])c1ccc(S(=O)(=O)Nc2ncccn2)cc1`, the half-maximal cytotoxic concentration (CC50) at 24 h in series [2] was at least 300 µM. Also, the IC50 in series [3] (setting [11]) turned out to be 68.6 µM; in [4] (setting [12]) it was 46.4 µM; in [5] (setting [13]) it was 48.8 µM; in [6] (setting [14]) it was 76.4 µM; in [7] (setting [10]), 156 µM.
